TRPC4 PAM = TRPC4 (mouse) allosteric potentiation | HEK293 TRPC4beta/mu-opioid, DAMGO EC20, Fluo-4 Ca2+ flux; hits give high values | B-score at 10 µM | 0.42% of 310,000 active | AID 2227;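 active = B-score of calcium response area above 5 SD of library B-scores, with initial fluorescence ratio within 5 SD of library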
Target sequence (Q9QUQ5 whole entry, looked up): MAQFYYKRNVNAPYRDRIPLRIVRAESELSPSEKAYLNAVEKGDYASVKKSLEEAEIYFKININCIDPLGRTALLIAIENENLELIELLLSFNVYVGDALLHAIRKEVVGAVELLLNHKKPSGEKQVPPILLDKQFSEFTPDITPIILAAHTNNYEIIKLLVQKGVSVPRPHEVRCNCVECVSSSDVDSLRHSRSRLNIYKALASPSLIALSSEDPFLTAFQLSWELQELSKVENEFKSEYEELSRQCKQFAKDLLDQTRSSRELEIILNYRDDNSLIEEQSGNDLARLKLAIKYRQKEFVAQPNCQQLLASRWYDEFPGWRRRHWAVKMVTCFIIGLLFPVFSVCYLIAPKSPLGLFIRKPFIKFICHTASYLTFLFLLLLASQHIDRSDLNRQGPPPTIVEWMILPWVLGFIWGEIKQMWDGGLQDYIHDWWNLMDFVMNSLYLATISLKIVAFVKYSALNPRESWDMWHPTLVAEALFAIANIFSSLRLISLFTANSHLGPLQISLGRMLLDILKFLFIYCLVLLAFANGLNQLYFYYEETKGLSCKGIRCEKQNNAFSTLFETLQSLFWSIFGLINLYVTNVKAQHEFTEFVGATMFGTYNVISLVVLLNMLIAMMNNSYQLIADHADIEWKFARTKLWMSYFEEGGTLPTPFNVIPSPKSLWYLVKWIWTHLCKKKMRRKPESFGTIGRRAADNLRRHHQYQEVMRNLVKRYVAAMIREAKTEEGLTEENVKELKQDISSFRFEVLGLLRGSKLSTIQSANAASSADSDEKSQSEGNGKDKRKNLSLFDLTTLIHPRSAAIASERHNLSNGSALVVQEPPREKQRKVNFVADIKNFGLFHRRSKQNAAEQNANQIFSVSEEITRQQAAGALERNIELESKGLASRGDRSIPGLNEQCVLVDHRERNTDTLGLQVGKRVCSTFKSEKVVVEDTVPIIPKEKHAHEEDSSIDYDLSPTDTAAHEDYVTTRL
TRPC4 block = blocks the mouse TRPC4 cation channel; HEK293 TRPC4beta/mu-opioid, DAMGO-evoked Fluo4 calcium flux; hits give low values; B-score at 10 µM; 0.39% of 300,000 active;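 active = B-score over 3 SD under the library average, no early fluorescence shift, positive overall ratio signal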
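Assay system: HEK293 cells with stable TRPC4beta plus mu-opioid receptor expression. Dosing: single dose. Measured by: Fluo4 Ca2+ flux fluorescence. Also added: DAMGO in two steps, submaximal then maximal. Read-out: B score from integrated Fluo4 fluorescence ratio.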
TRPC6 act = activates the mouse TRPC6 cation channel; HEK293-TRPC6 membrane potential dye fluorescence; hits give high values; B-score at 10 µM; 0.13% of 310,000 active; Q61143;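 active = B-score of the integrated fluorescence ratio above library mean plus 3 SD, and starting fluorescence ratio within library mean plus 5 SD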;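 note: higher score means more depolarization so channel activation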
DNA FID counter = counter-screen for HCV NS3 helicase inhibitors: DNA intercalator displacement; DNA fluorescent intercalator displacement, fluorescence; inhibition, % at 7.9 µM; 0.17% of 290,000 active; AID 1845; in the data active = inhibition above about 37%;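 note: higher means more ethidium bromide displaced from hairpin DNA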
TRPC4 act = opens the mouse TRPC4 cation channel; HEK293 TRPC4beta/mu-opioid, Fluo4 calcium fluorescence; hits give high values; B-score at 10 µM; 0.49% of 310,000 active; AID 2237;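 active = B-score above 5 SD of library B-scores, and initial fluorescence ratio not above library mean plus 5 SD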;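 note: positive B-score marks a calcium rise read as TRPC4 activation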
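Incubation: 45 min room-temperature Fluo4 loading, 110 s read / System: HEK293 cells stably co-expressing mouse TRPC4beta and mu-opioid receptor / Signal: Fluo4 fluorescence, kinetic / Control set: buffer (low) and maximal DAMGO (high) / Measure: integrated baseline-normalised fluorescence ratio, converted to per-well B score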
TRPC6 inh = mouse TRPC6 channel inhibition; Q61143; HEK293-TRPC6, membrane potential dye, ACh-evoked depolarization; hits give low values; B-score at 10 µM; 1.1% of 310,000 active;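 active = B-score under library mean minus 3 SD, initial fluorescence not abnormally high, positive integrated signal ratio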;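 note: B-score derived from integrated fluorescence ratio over the kinetic read; more negative B-score means stronger inhibition of depolarization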
TRPC4 sel inh 2 = second check of whether TRPC6 inhibitors also affect mouse TRPC4. shares compounds with TRPC6 inh. HEK293 TRPC4/MOR, membrane potential dye fluorescence; channel activated by saturating DAMGO dose. inhibition, % at 10 µM. 42% of 920 active. AID 2776;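 active = compounds whose fluorescence signal differed from control wells by over 3 SD, either direction, in both duplicate plates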
TRPC4 spec = mouse TRPC4 off-target activity of TRPC6 inhibitors | AID 2777 | activity change, negative = inhibition, % at 10 µM | HEK293 TRPC4/mu-opioid, membrane potential fluorescence | 61% of 920 active | shares compounds with TRPC6 inh;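 active = rise or fall in signal beyond 3 SD of buffer-only wells in both replicate plates, either sign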;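 note: integrated kinetic ratio of fluorescence range over baseline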
HEK293 MPD ctr 2-1 = second check of TRPC6 inhibitor effects in parental HEK293 cells; shares compounds with TRPC6 inh; parental HEK293 membrane potential dye fluorescence; maximal acetylcholine challenge after compound addition; signal change vs control, % at 10 µM; 31% of 920 active;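 active = membrane potential signal moving either way by over 3 SD of the maximum-effect control, in both duplicate plates, meaning non-specific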
HEK293 MPD ctr-1 = counter-screen for TRPC6 inhibitors: effect in parental HEK293 cells; membrane potential signal change, % at 10 µM; 60% of 920 active; parental HEK293 membrane potential dye fluorescence; shares compounds with TRPC6 inh; AID 2780;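 active = membrane potential signal shifting up or down by more than 3 SD of buffer-only wells, on both duplicate plates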
HEK293 MPD ctr-2 = parental HEK293 nonspecific activity of TRPC6 modulators | shares compounds with TRPC6 inh | membrane potential dye fluorescence | membrane potential signal change, % at 10 µM | 51% of 2,400 active;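 active = membrane potential signal moves up or down beyond 5 SD from buffer-only wells, on both duplicate plates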
HEK293 MPD ctr 2-2 = second check of TRPC6 modulator effects in parental HEK293 cells | shares compounds with TRPC6 inh | membrane potential dye fluorescence; after compound, maximal acetylcholine stimulation | inhibition, % at 10 µM | 14% of 2,400 active | AID 488926;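 active = membrane potential signal drops by more than 5 SD from the mean control signal, in both duplicate plates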
TRPC4/MOR mod = selectivity of TRPC6 modulators against mouse TRPC4; shares compounds with TRPC6 inh; HEK293 TRPC4/mu-opioid, membrane potential fluorescence; percent change from control (negative = decrease, positive = increase), % at 10 µM; 69% of 2,400 active; AID 488927;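 active = membrane potential signal moved up or down beyond 5 SD of buffer control wells, in both duplicate plates, actives on both sides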
TRPC4 ctr inh 2 = second check of whether TRPC6 modulators also affect mouse TRPC4. shares compounds with TRPC6 inh. HEK293 TRPC4/mu-opioid, membrane potential dye fluorescence; stimulated with maximal-effect DAMGO. inhibition, % at 10 µM. 55% of 2,400 active. AID 488928;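 active = drop in membrane potential signal beyond 5 SD of the control wells in both duplicate plates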;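 note: TRPC4 counter screen for TRPC6 hits run under conditions tuned for TRPC6 not TRPC4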
TRPC6 inh conf = confirmation of mouse TRPC6 inhibitors; shares compounds with TRPC6 inh; HEK293-TRPC6, membrane potential dye, ACh-evoked depolarization; inhibition, % at 10 µM; 43% of 3,300 active; AID 488960;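 active = fluorescence ratio falls more than 5 SD below the full-stimulation control mean, in both duplicate runs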;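 note: integrated fluorescence ratio of peak minus minimum over baseline after agonist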
TRPC6 act conf = confirmation of mouse TRPC6 activators. 11% of 2,800 active. activation, % at 10 µM. shares compounds with TRPC6 inh. AID 488961. HEK293-TRPC6 membrane potential dye fluorescence, FDSS;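 active = ratio signal rise beyond 5 SD above unstimulated control wells' mean, seen in both duplicate runs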
Hits are given with their value; n = inactive; x = no result given. Only some compounds are listed: those with a hit (about 2.3% of all), similar ones and a draw of the others.

SMILES	TRPC4 PAM	TRPC4 block	TRPC6 act	DNA FID counter	TRPC4 act	TRPC6 inh	HEK293 MPD ctr-2	HEK293 MPD ctr 2-2	TRPC4/MOR mod	TRPC4 ctr inh 2	TRPC6 inh conf	TRPC6 act conf	others
CCOC(=O)[C@@H]1[C@H]2COc3ccc(Br)cc3[C@H]2N2C(=O)N(c3cccc(Cl)c3)C(=O)[C@]12C	n	n	n	n	n	n	x	x	x	x	x	x
Cn1c(=O)c2c(nc(N3CCCCCC3)n2Cc2cccc3ccccc23)n(C)c1=O	13	n	n	n	n	-8.8	x	x	x	x	n	n	TRPC4 sel inh 2=n;TRPC4 spec=n;HEK293 MPD ctr 2-1=n;HEK293 MPD ctr-1=n
CC1CCCCN1CC(=O)Nc1ccc(Oc2ccccc2)cc1 (configuration not stated)	n	n	n	n	n	n	x	x	x	x	x	x
Fc1ccccc1-c1nc(NCCCN2CCOCC2)c2ccccc2n1	n	n	n	n	n	-5.1	-272%	n	-47%	55%	52%	n
CCc1c(C)c(C#N)c2nc3ccccc3n2c1NCCN(C)C	n	n	n	n	n	-9.5	-85%	112%	-18%	76%	78%	n
CN(C)CCn1c(=N)n(CC(O)c2ccc(Cl)c(Cl)c2)c2ccccc21 (configuration not stated)	n	n	n	n	n	-5.3	n	n	58%	78%	n	n
CCCN(CCC)CCCNc1ccc(C(=O)Nc2cccc(OC)c2)cc1[N+](=O)[O-]	n	n	n	n	n	-7.3	x	x	x	x	n	n	TRPC4 sel inh 2=55%;TRPC4 spec=-18%;HEK293 MPD ctr 2-1=n;HEK293 MPD ctr-1=n
CN(CCCNC(=O)c1cccn2c(=O)c3ccccc3nc12)Cc1ccccc1	n	n	n	n	n	-6.3	-136%	n	-32%	62%	46%	n
Cc1nnc(SCCn2c(N3CCN(C)CC3)nc3c2c(=O)n(C)c(=O)n3C)s1	n	n	n	n	n	-13	-231%	96%	-35%	59%	72%	n
CC1=NN(C(=O)CSCc2ccccc2)C(O)(c2ccc(Cl)cc2)C1 (configuration not stated)	n	n	n	n	n	n	x	x	x	x	x	x
COc1ccc(C(=O)/C=C/Nc2ccc(S(=O)(=O)Nc3cc(OC)nc(OC)n3)cc2)c(OC)c1	n	n	n	n	n	n	x	x	x	x	x	x
O=C1c2cccc3cccc(c23)C(=O)N1CC1CCN(CC(O)COCc2ccc3c(c2)OCO3)CC1 (configuration not stated)	n	n	n	n	n	-7.3	x	x	x	x	83%	n	TRPC4 sel inh 2=19%;TRPC4 spec=-28%;HEK293 MPD ctr 2-1=33%;HEK293 MPD ctr-1=-323%
Cc1cccc2sc(N(CCCN(C)C)C(=O)c3cc4ccccc4oc3=O)nc12	n	n	n	n	n	n	x	x	x	x	x	x
CNc1nc(NCc2ccccc2)c2ccccc2n1	n	-6	n	n	n	-5.27	-110.5%	n	-26.0%	78.5%	53.5%	n
CC1CCN(S(=O)(=O)c2nnc(NC(=O)c3ccccc3Br)s2)CC1	n	n	n	n	n	n	x	x	x	x	x	x
O=C(CNC(=O)c1ccccc1F)NCc1cccnc1	n	n	n	n	n	n	x	x	x	x	x	x
O=[N+]([O-])c1ccc(-c2nn(-c3ccccc3)cc2/C=N/n2c(-c3ccncc3)n[nH]c2=S)cc1	n	n	n	n	n	n	x	x	x	x	x	x
OCC(Cc1ccccc1)Nc1c2ccccc2nc2ccccc12 (configuration not stated)	n	n	n	n	n	-8.99	n	n	-88.0%	69.5%	54.5%	n
Cc1ccc(NC(=O)CSCC(=O)Nc2ccc(N3CCOCC3)c(Cl)c2)cc1	n	n	n	n	n	-5.7	n	n	n	n	n	n
CNC(=O)c1ccc(Nc2nnc(C)c3ccccc23)cc1	n	n	n	n	n	-5.5	-99%	n	n	n	n	n
CCNc1ccc2noc3c2c1C(=O)c1ccccc1-3	n	n	n	n	n	-5.78	231.0%	108.0%	-281.5%	144.0%	70.5%	n
O=C(c1ccc(Cl)cc1)C1CCCN(Cc2cccn2-c2ccccn2)C1 (configuration not stated)	n	n	n	n	n	n	x	x	x	x	x	x
CCOc1ccc(NC(=S)N(CCCN2CCCC2)Cc2cccn2Cc2ccc(Cl)cc2)cc1	n	n	n	n	n	-5.2	n	n	n	53%	n	n
c1ccc(CNc2c3ccccc3nc3ccccc23)cc1	n	-7	n	n	n	-7.78	x	x	x	x	n	n	TRPC4 sel inh 2=59.5%;TRPC4 spec=-23.2%;HEK293 MPD ctr 2-1=45.0%;HEK293 MPD ctr-1=-449.5%
CC(C)c1ccc(N=C2N=C(N)c3ccccc32)cc1	n	n	n	n	n	-6.1	n	n	-29%	77%	73%	n
O=C(Cc1ccccc1)NNc1c2ccccc2nc2ccccc12	n	n	n	n	n	n	x	x	x	x	x	x
Cc1ccc(C)c(NC(=O)CN2C(=O)CC(C)S(=O)(=O)c3ccccc32)c1 (configuration not stated)	n	n	n	n	n	n	x	x	x	x	x	x

High-throughput results from PubChem BioAssay.
